Here are results for 21 compounds from ChEMBL document CHEMBL1138666, “Direct influence of C-terminally substituted amino acids in the Dmt-Tic pharmacophore on delta-opioid receptor selectivity and antagonism” (J Med Chem, 2004).

Square brackets hold non-standard residues; d marks the D form. Peptide text beside a SMILES is read from it. ξ: configuration not given here. Dmt = Cc1cc(O)cc(C)c1C[C@H](N)C(=O)O; Tic = O=C(O)[C@@H]1Cc2ccccc2CN1; ξTic = O=C(O)C1Cc2ccccc2CN1

For assay [1], the target named is T1, Mu-type opioid receptor (Cavia porcellus, UniProt P97266). Nature of the assay: Inhibition of Opioid receptor mu 1 in guinea pig ileum assay. It counts as functional, tissue-based. The procedure, abridged:
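Male guinea pig ileum myenteric plexus-longitudinal muscle, field-stimulated with supramaximal-voltage bipolar rectangular pulses. Inhibition of the electrically evoked twitch was measured, with dermorphin as reference agonist. IC50 was taken from concentration-response curves, mean ± SE of at least five to six fresh tissues.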

Assay [2] in a line: Binding affinity for rat Opioid receptor delta 1. The procedure, abridged:
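Rat brain synaptosomes (P2), preincubated to remove endogenous opioids and stored at -80 °C in buffered 20% glycerol. […] Filters were PEI-soaked GF/C, washed thrice in ice-cold buffered BSA. Five to eight doses, duplicates, independent preparations; Ki by Cheng-Prusoff, mean ± SE.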

Assay [3] can be described thus: Binding affinity for rat Opioid receptor mu 1.
For assay [4], the target named is T2, Delta-type opioid receptor (Mus musculus, UniProt P32300). Nature of the assay: Antagonist activity against deltorphin in mouse vas deferens assay. It counts as functional, tissue-based. The note with it: read-out: pA2 (converted). The procedure, abridged: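 Mouse vas deferens, field-stimulated with supramaximal-voltage bipolar rectangular pulses. Antagonism was scored as a rightward shift of the deltorphin C log(concentration)-response curve and reported as pA2, the negative log molar antagonist concentration that doubles the agonist concentration needed for the original submaximal response.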
T2 sequence (P32300 whole entry): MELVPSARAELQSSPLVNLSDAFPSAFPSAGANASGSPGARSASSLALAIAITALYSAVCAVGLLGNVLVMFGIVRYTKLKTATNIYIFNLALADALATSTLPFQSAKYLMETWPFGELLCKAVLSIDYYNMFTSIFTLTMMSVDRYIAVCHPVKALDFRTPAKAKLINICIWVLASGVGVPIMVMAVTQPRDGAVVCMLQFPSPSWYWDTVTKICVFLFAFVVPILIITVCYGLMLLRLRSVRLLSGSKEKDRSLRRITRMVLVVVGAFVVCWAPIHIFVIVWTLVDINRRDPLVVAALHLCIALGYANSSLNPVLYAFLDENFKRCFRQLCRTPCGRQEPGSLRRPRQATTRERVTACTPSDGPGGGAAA

For assay [5], the species on record is Rattus norvegicus. Nature of the assay: Ratio of binding affinities for rat Opioid receptors mu 1 and delta 1.
The target in assay [6] is T2, Delta-type opioid receptor. Nature of the assay: Inhibition of Delta opioid receptor in mouse vas deferens assay. It counts as functional. The procedure, abridged: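 Mouse vas deferens, field-stimulated with supramaximal-voltage bipolar rectangular pulses. Inhibition of the electrically evoked twitch was measured, with deltorphin C as reference agonist. IC50 was taken from concentration-response curves, mean ± SE of at least five to six fresh tissues.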

Assay [7] has as its target T1, Mu-type opioid receptor. Nature of the assay: Antagonist activity against dermorphin in guinea pig ileum assay. The assay is classed as functional, tissue-based. The note with it: read-out: pA2 (converted). The procedure, abridged:
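Male guinea pig ileum myenteric plexus-longitudinal muscle, field-stimulated with supramaximal-voltage bipolar rectangular pulses. Antagonism was scored as a rightward shift of the dermorphin log(concentration)-response curve and reported as pA2, the negative log molar antagonist concentration that doubles the agonist concentration needed for the original submaximal response.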

T1 sequence (P97266 whole entry): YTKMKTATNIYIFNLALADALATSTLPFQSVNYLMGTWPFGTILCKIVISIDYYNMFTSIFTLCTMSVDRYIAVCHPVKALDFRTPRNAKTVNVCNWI

As usually defined, the IC50 is the concentration at which inhibition is half-maximal. A lower IC50 goes with higher potency. The term Ki denotes a measure of affinity in units of concentration, obtained from inhibition or displacement. Low readings indicate a stronger hold on the target, high ones a looser hold on the target. Consider `Cc1cc(O)cc(C)c1C[C@H](N)C(=O)N1Cc2ccccc2C[C@H]1C(=O)N[C@H](CC(N)=O)C(=O)O`, for which the IC50 in assay [1] is > 10000 nM. In addition, the Ki in assay [2] turned out to be 0.74 nM; in assay [3] it was 4000 nM. Moreover, the Kb in assay [4] is 5.89 nM. Also, the Ratio in assay [5] was 5.4.
On to `CC(=O)NCCCC[C@@H](NC(=O)[C@@H]1Cc2ccccc2CN1C(=O)[C@@H](N)Cc1c(C)cc(O)cc1C)C(=O)O`, for which the IC50 in assay [1] came to 1500 nM. The Ki worked out at 0.08 nM in assay [2] and 86.8 nM in assay [3]. Moreover, the Kb in assay [4] was 0.513 nM. For the same compound, the Ratio in assay [5] was determined as 1.05.
As to `Cc1cc(O)cc(C)c1C[C@H](N)C(=O)N1Cc2ccccc2C[C@H]1C(=O)NC(CO)C(N)=O` (single isomer, unassigned), the IC50 in assay [1] was > 10000 nM. The values for the inhibition constant Ki in assay [2] and in assay [3] were 0.13 nM and 140 nM, respectively. The Kb in assay [4] was 8.51 nM. The Ratio in assay [5] stood at 1.12.
In the same order, the values of `Cc1cc(O)cc(C)c1C[C@H](N)C(=O)N1Cc2ccccc2C[C@H]1C(=O)N[C@H](CCC(N)=O)C(=O)O` are > 10000 nM, 0.45 nM, 562 nM, 1.23 nM and 1.25.
For `Cc1cc(O)cc(C)c1C[C@H](N)C(=O)N1Cc2ccccc2C[C@H]1C(=O)NC(CO)C(=O)O` (single isomer, unassigned) the same measures were > 10000 nM, 0.27 nM, 2830 nM, 1.32 nM and 10.5.
For `Cc1cc(O)cc(C)c1C[C@H](N)C(=O)N1Cc2ccccc2C[C@H]1C(=O)NCC(N)=O` (H-[Dmt]-[Tic]-Gly-NH2) the same measures were > 10000 nM, 0.25 nM, 140 nM, 22.4 nM and 559.
In turn, `Cc1cc(O)cc(C)c1C[C@H](N)C(=O)N1Cc2ccccc2C[C@H]1C(=O)NC(CCCCN)C(N)=O` (single isomer, unassigned) returned an IC50 in assay [1] of 7870 nM. Besides, the Ki in assay [2] was 0.71 nM; in assay [3], 17 nM. In addition, in assay [4], the Kb was 13.5 nM. Further, the Ratio in assay [5] stood at 24.
With `Cc1cc(O)cc(C)c1C[C@H](N)C(=O)N1Cc2ccccc2C[C@H]1C(=O)N[C@@H](C)C(=O)O`, the IC50 in assay [1] was > 10000 nM. Also, the Ki stood at 0.29 nM in assay [2] and 5820 nM in assay [3].
On to `Cc1cc(O)cc(C)c1C[C@H](N)C(=O)N1Cc2ccccc2C[C@H]1C(=O)N[C@H](C)C(=O)O`, for which the Ratio in assay [5] came to 20.4.
`Cc1cc(O)cc(C)c1C[C@H](N)C(=O)N1Cc2ccccc2C[C@H]1C(=O)NC(CCCN=C(N)N)C(N)=O` (single isomer, unassigned) displayed an IC50 in assay [1] of 6600 nM. Besides, the Ki was 0.73 nM in assay [2] and 15.1 nM in assay [3]. Besides, in assay [4], the Kb is 126 nM. The Ratio in assay [5] came out at 21.
With `Cc1cc(O)cc(C)c1C[C@H](N)C(=O)N1Cc2ccccc2C[C@H]1C(=O)N[C@@H](CCC(=O)O)C(N)=O`, the Ki in assay [2] was found to be 0.06 nM; in assay [3], 1360 nM. The compound also registered an IC50 in assay [6] of 2500 nM. For the same compound, the Kb in assay [4] is < 0.1 nM. For the same compound, in assay [5], the Ratio was 22.6.
For `Cc1cc(O)cc(C)c1C[C@H](N)C(=O)N1Cc2ccccc2C[C@H]1C(=O)N[C@@H](CC(N)=O)C(=O)O`, in assay [1], the IC50 was > 10000 nM. Besides, the Ki is 1.1 nM in assay [2] and 80.3 nM in assay [3]. In assay [4], the Kb is 5.89 nM. Besides, the Ratio in assay [5] is 73.
For `Cc1cc(O)cc(C)c1C[C@H](N)C(=O)N1Cc2ccccc2C[C@H]1C(=O)N[C@@H](CC(=O)O)C(N)=O` the same measures were > 10000 nM, 0.29 nM, 2560 nM, 7.59 nM and 8.88.
In the case of `Cc1cc(O)cc(C)c1C[C@H](N)C(=O)N1Cc2ccccc2C[C@H]1C(=O)N[C@H](CCC(=O)O)C(N)=O`, the Ki in assay [2] was 0.05 nM; in assay [3], 920 nM. The Kb in assay [7] was < 7940 nM; in assay [4] it was 2.29 nM. The Ratio in assay [5] amounted to 17.4.
Consider `Cc1cc(O)cc(C)c1C[C@H](N)C(=O)N1Cc2ccccc2CC1C(=O)N[C@@H](Cc1c[nH]c2ccccc12)C(=O)O` (some centres undefined) (H-[Dmt]-[ξTic]-Trp-OH), for which, in assay [5], the Ratio came to 462.
Regarding `Cc1cc(O)cc(C)c1C[C@H](N)C(=O)N1Cc2ccccc2C[C@H]1C(=O)N[C@@H](CCC(N)=O)C(=O)O`, in assay [1], the IC50 is > 10000 nM. The Ki in assay [2] amounted to 0.32 nM; in assay [3] it was 465 nM. The Kb in assay [4] is 1.05 nM. Further, the Ratio in assay [5] amounted to 1.43.
In the same order, the values of `Cc1cc(O)cc(C)c1C[C@H](N)C(=O)N1Cc2ccccc2C[C@H]1C(=O)NC(Cc1c[nH]cn1)C(=O)O` (single isomer, unassigned) are > 10000 nM, 0.12 nM, 174 nM, 1.91 nM and 1.4.
In assay [1], `Cc1cc(O)cc(C)c1C[C@H](N)C(=O)N1Cc2ccccc2C[C@H]1C(=O)N[C@@H](Cc1c[nH]c2ccccc12)C(=O)O` (H-[Dmt]-[Tic]-Trp-OH) gave an IC50 of 1500 nM. The inhibitory constant (Ki) in assay [2] is 0.03 nM; in assay [3], 15.7 nM. Besides, the Kb in assay [4] is 0.269 nM.
For the compound `Cc1cc(O)cc(C)c1C[C@H](N)C(=O)N1Cc2ccccc2C[C@H]1C(=O)NC(C)C(N)=O` (stereo in doubt), the IC50 in assay [1] was > 10000 nM. For the same compound, the Ki in assay [2] came out at 0.3 nM; in assay [3], 47.5 nM. For the same compound, the Kb in assay [4] was 25.1 nM. Further, the Ratio in assay [5] stood at 158.
As to `CC(=O)NCCCC[C@H](NC(=O)[C@@H]1Cc2ccccc2CN1C(=O)[C@@H](N)Cc1c(C)cc(O)cc1C)C(=O)O`, in assay [1], the IC50 is > 10000 nM. For the same compound, the Ki in assay [2] came out at 0.04 nM; in assay [3], 1050 nM. Further, the Kb in assay [4] is 0.0851 nM. Moreover, in assay [5], the Ratio was found to be 22.4.
As to `Cc1cc(O)cc(C)c1C[C@H](N)C(=O)N1Cc2ccccc2C[C@H]1C(=O)N[C@H](CC(=O)O)C(N)=O`, in assay [1], the IC50 was > 10000 nM. The Ki in assay [2] was found to be 0.44 nM; in assay [3], 367 nM. In assay [4], the Kb is 7.24 nM. Further, the Ratio in assay [5] stood at 834.
